From ChEMBL document CHEMBL1125520, “Improved brain delivery of AZT using a glycosyl phosphotriester prodrug” (1992)

Assays:
Mus musculus [1] = experiment: In Vivo detection in Mice brains after oral administration of 41.63 mg/kg detected in the form of AZT 5`-P after 0.5 hr; type: functional
Mus musculus [2] = experiment: In Vivo detection in Mice brains after oral administration of 41.63 mg/kg detected in the form of AZT 5`-P after 48 hr; type: functional
Mus musculus [3] = experiment: In Vivo detection in Mice brains after oral administration of 41.63 mg/kg detected in the form of AZT 5`-P after 8 hr; type: functional
Mus musculus [4] = experiment: In Vivo detection in Mice brains after oral administration of 41.63 mg/kg detected in the form of AZT after 0.5 hr; type: functional
Mus musculus [5] = experiment: In Vivo detection in Mice brains after oral administration of 41.63 mg/kg detected in the form of AZT after 24 hr; type: functional
Mus musculus [6] = experiment: In Vivo detection in Mice plasma after oral administration of 41.63 mg/kg detected in the form of AZT 5`-P after 0.5 hr; type: functional, organism-based; parameters: dose 41.63 mg/kg
Mus musculus [7] = experiment: In Vivo detection of total AZT in Mice brains after oral administration of 41.63 mg/kg after 24 hr; type: functional
Procedure, shortened: (§1)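 Male Swiss mice (18–20 g) dosed orally with a 3 mM solution in […] vehicle; decapitated at 0.5–48 h. Brains were homogenized in acetonitrile-water (3:1), centrifuged at 6000g for 40 min at 4 °C, lyophilized, redissolved in water and filtered (0.45 µm). Reversed-phase C18 column-switching HPLC with diode-array detection; standard spiking; vehicle-fed controls. Three mice per point, triplicates.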

Mus musculus [8] = experiment: In Vivo detection of total AZT in Mice brains after oral administration of 41.63 mg/kg after 2 hr; type: functional; procedure, shortened: as §1
Mus musculus [9] = experiment: In Vivo detection in Mice plasma after oral administration of 41.63 mg/kg detected in the form of AZT after 24 hr; type: functional, organism-based; parameters: dose 41.63 mg/kg
Mus musculus [10] = experiment: In Vivo detection in Mice plasma after oral administration of 41.63 mg/kg detected in the form of AZT after 4 hr; type: functional, organism-based; parameters: dose 41.63 mg/kg
Mus musculus [11] = experiment: In Vivo detection in Mice plasma after oral administration of 41.63 mg/kg detected in the form of AZT phosphodiester 2 after 2 hr; type: functional, organism-based; parameters: dose 41.63 mg/kg
Mus musculus [12] = experiment: In Vivo detection of total AZT in Mice brains after oral administration of 41.63 mg/kg after 0.5 hr; type: functional; procedure, shortened: as §1
Mus musculus [13] = experiment: In Vivo detection in Mice plasma after oral administration of 41.63 mg/kg detected in the form of AZT 5`-P after 48 hr; type: functional, organism-based; parameters: dose 41.63 mg/kg
Mus musculus [14] = experiment: In Vivo detection in Mice plasma after oral administration of 41.63 mg/kg detected in the form of AZT 5`-P after 4 hr; type: functional, organism-based; parameters: dose 41.63 mg/kg
Mus musculus [15] = experiment: In Vivo detection of total AZT in Mice brains after oral administration of 41.63 mg/kg after 8 hr; type: functional; procedure, shortened: as §1
Mus musculus [16] = experiment: In Vivo detection in Mice brains after oral administration of 41.63 mg/kg detected in the form of AZT phosphodiester 2 after 24 hr; type: functional
Mus musculus [17] = experiment: In Vivo detection in Mice brains after oral administration of 41.63 mg/kg detected in the form of AZT phosphodiester 2 after 2 hr; type: functional
Mus musculus [18] = experiment: In Vivo detection of total AZT in Mice plasma after oral administration of 41.63 mg/kg after 0.5 hr; type: functional, organism-based; parameters: dose 41.63 mg/kg
Procedure, shortened: (§2)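 Male Swiss mice (18–20 g, six weeks old) given the test substance or vehicle ([…]) by gavage as a 3 mM solution (1.5 µmol/mouse). Aortic blood was collected into heparinized tubes at 0.5–48 h and centrifuged at 13000g for 10 min. Plasma was stored at -22 °C and analysed by HPLC. Three mice were used per time point, in triplicate. Values were not corrected for recovery.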

Mus musculus [19] = experiment: In Vivo detection of total AZT in Mice plasma after oral administration of 41.63 mg/kg after 2 hr; type: functional, organism-based; parameters: dose 41.63 mg/kg; procedure, shortened: as §2
Mus musculus [20] = experiment: In Vivo detection in Mice brains after oral administration of 41.63 mg/kg detected in the form of AZT phosphodiester 2 after 4 hr; type: functional
Mus musculus [21] = experiment: In Vivo detection in Mice plasma after oral administration of 41.63 mg/kg detected in the form of AZT after 0.5 hr; type: functional, organism-based; parameters: dose 41.63 mg/kg
Mus musculus [22] = experiment: In Vivo detection in Mice brains after oral administration of 58.33 mg/kg detected in the form of AZT 5`-P after 8 hr; type: functional
Mus musculus [23] = experiment: In Vivo detection in Mice brains after oral administration of 58.33 mg/kg detected in the form of AZT after 2 hr; type: functional
Mus musculus [24] = experiment: In Vivo detection in Mice brains after oral administration of 58.33 mg/kg detected in the form of AZT phosphodiester 2 after 24 hr; type: functional
Mus musculus [25] = experiment: In Vivo detection in Mice brains after oral administration of 58.33 mg/kg detected in the form of AZT phosphodiester 2 after 4 hr; type: functional
Mus musculus [26] = experiment: In Vivo detection in Mice brains after oral administration of 58.33 mg/kg detected in the form of AZT phosphodiester 3 after 1 hr; type: functional
Mus musculus [27] = experiment: In Vivo detection of total AZT in Mice brains after oral administration of 58.33 mg/kg after 8 hr; type: functional; procedure, shortened: as §1
Mus musculus [28] = experiment: In Vivo detection in Mice plasma after oral administration of 58.33 mg/kg detected in the form of AZT 5`-P after 1 hr; type: functional, organism-based; parameters: dose 58.33 mg/kg
Mus musculus [29] = experiment: In Vivo detection in Mice plasma after oral administration of 58.33 mg/kg detected in the form of AZT 5`-P after 48 hr; type: functional, organism-based; parameters: dose 58.33 mg/kg
Mus musculus [30] = experiment: In Vivo detection in Mice plasma after oral administration of 58.33 mg/kg detected in the form of AZT phosphodiester 3 after 48 hr; type: functional, organism-based; parameters: dose 58.33 mg/kg; procedure, shortened: as §2
Mus musculus [31] = experiment: In Vivo detection in Mice brains after oral administration of 58.33 mg/kg detected in the form of AZT phosphodiester 3 after 4 hr; type: functional
Mus musculus [32] = experiment: In Vivo detection of total AZT in Mice brains after oral administration of 58.33 mg/kg after 2 hr; type: functional; procedure, shortened: as §1
Mus musculus [33] = experiment: In Vivo detection of total AZT in Mice plasma after oral administration of 58.33 mg/kg after 8 hr; type: functional, organism-based; parameters: dose 58.33 mg/kg; procedure, shortened: as §2
Mus musculus [34] = experiment: In Vivo detection in Mice plasma after oral administration of 58.33 mg/kg detected in the form of AZT after 24 hr; type: functional, organism-based; parameters: dose 58.33 mg/kg
Mus musculus [35] = experiment: In Vivo detection in Mice plasma after oral administration of 58.33 mg/kg detected in the form of AZT after 4 hr; type: functional, organism-based; parameters: dose 58.33 mg/kg
Mus musculus [36] = experiment: In Vivo detection in Mice plasma after oral administration of 58.33 mg/kg detected in the form of AZT phosphodiester 2 after 24 hr; type: functional, organism-based; parameters: dose 58.33 mg/kg; procedure, shortened: as §2
Mus musculus [37] = experiment: In Vivo detection of total AZT in Mice plasma after oral administration of 58.33 mg/kg after 0.5 hr; type: functional, organism-based; parameters: dose 58.33 mg/kg; procedure, shortened: as §2
Mus musculus [38] = experiment: In Vivo detection of total AZT in Mice plasma after oral administration of 58.33 mg/kg after 1 hr; type: functional, organism-based; parameters: dose 58.33 mg/kg; procedure, shortened: as §2
Mus musculus [39] = experiment: In Vivo detection of total AZT in Mice plasma after oral administration of 58.33 mg/kg after 2 hr; type: functional, organism-based; parameters: dose 58.33 mg/kg; procedure, shortened: as §2
Mus musculus [40] = experiment: In Vivo detection in Mice brains after oral administration of 58.33 mg/kg detected in the form of AZT phosphodiester 2 after 8 hr; type: functional

SMILES: Cc1cn([C@H]2C[C@H](N=[N+]=[N-])[C@@H](COP(=O)(O)OCCO[C@H]3O[C@H](CO)[C@@H](O)[C@H](O)[C@@H]3O)O2)c(=O)[nH]c1=O
- Brain content (Mus musculus [1]): 31 nmol/g
- Brain content (Mus musculus [2]): 48.5 nmol/g
- Brain content (Mus musculus [3]): 33.3 nmol/g
- Brain content (Mus musculus [4]): 1.8 nmol/g
- Brain content (Mus musculus [5]): 0.8 nmol/g
- Plasma content (Mus musculus [6]): 20.4 nM ml-1
- Brain content (Mus musculus [7]): 61.8 nM ml-1
- Brain content (Mus musculus [8]): 26.2 nM ml-1
- Plasma content (Mus musculus [9]): 0 nM ml-1
- Plasma content (Mus musculus [10]): 0 nM ml-1
- Plasma content (Mus musculus [11]): 1.6 nM ml-1
- Brain content (Mus musculus [12]): 38.6 nM ml-1
- Plasma content (Mus musculus [13]): 17.9 nM ml-1
- Plasma content (Mus musculus [14]): 6.7 nM ml-1
- Brain content (Mus musculus [15]): 43.1 nM ml-1
- Brain content (Mus musculus [16]): 4.5 nM ml-1
- Brain content (Mus musculus [17]): 5.2 nM ml-1
- Plasma content (Mus musculus [18]): 56.5 nM ml-1
- Plasma content (Mus musculus [19]): 19.7 nM ml-1
- Brain content (Mus musculus [20]): 7.9 nM ml-1
- Plasma content (Mus musculus [21]): 31.6 nM ml-1

SMILES: CCCCCCCCCCCCCCCCOP(=O)(OCCO[C@H]1O[C@H](CO)[C@@H](O)[C@H](O)[C@@H]1O)OCC1OC(n2cc(C)c(=O)[nH]c2=O)CC1N=[N+]=[N-] (stereo not given in full)
- Brain content (Mus musculus [22]): 106 nmol/g
- Brain content (Mus musculus [23]): 2.9 nmol/g
- Brain content (Mus musculus [24]): 5.2 nmol/g
- Brain content (Mus musculus [25]): 7.1 nmol/g
- Brain content (Mus musculus [26]): 0 nmol/g
- Brain content (Mus musculus [27]): 113 nmol/g
- Plasma content (Mus musculus [28]): 12.7 nM ml-1
- Plasma content (Mus musculus [29]): 14.2 nM ml-1
- Plasma content (Mus musculus [30]): 0 nM ml-1
- Brain content (Mus musculus [31]): 0 nM ml-1
- Brain content (Mus musculus [32]): 140.8 nM ml-1
- Plasma content (Mus musculus [33]): 26.3 nM ml-1
- Plasma content (Mus musculus [34]): 0 nM ml-1
- Plasma content (Mus musculus [35]): 2.3 nM ml-1
- Plasma content (Mus musculus [36]): 0 nM ml-1
- Plasma content (Mus musculus [37]): 13.7 nM ml-1
- Plasma content (Mus musculus [38]): 14 nM ml-1
- Plasma content (Mus musculus [39]): 5.4 nM ml-1
- Brain content (Mus musculus [40]): 5.3 nM ml-1
